In one series the test system is Coxsackievirus B3. Nature of the series: Antiviral activity against Coxsackie virus B3 […] infected in human HeLa cells assessed as reduction of virus-induced cytopathic effect by MTT assay. The format is functional, organism-based, Nancy. The gist of the method: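 HeLa monolayers were exposed to 100 TCID₅₀ of CVB3 […] together with serial 2-fold compound dilutions below CC₅₀, in DMEM with 2% serum. Uninfected and untreated infected wells served as controls. Plates were kept at 37 °C in humidified CO₂ until virus control CPE peaked, then read by MTT. IC₅₀ is the concentration reducing CPE by 50%, as mean of three independent experiments.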
Background: Cytopathic effects are the visible damage that an infection or toxin causes in cultured cells.

Series [1] in a line: Cytotoxicity against human HeLa cells after 48 hrs by MTT assay. The format is cell-based. The gist of the method: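 HeLa monolayers were treated with compound at 200–6.25 µg/mL in DMEM with 2% serum for 48 h at 37 °C. MTT (0.5 mg/mL in PBS) was added for 4 h, then DMSO for 30 min at room temperature, and OD was read at 570/630 nm. CC₅₀ was taken from the mean dose-response curve of three independent experiments.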
On the technique in general: Formazan colour is commonly taken as a measure of viable cells.

Series [2] is described as follows: Therapeutic index, CC50 for human HeLa cells to IC50 for Coxsackie virus B3 […]. The format is cell-based. Conditions: read-out: Ratio CC50/IC50. A digest of the protocol:
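TI is CC₅₀ divided by IC₅₀. CC₅₀ comes from a 48 h HeLa MTT viability assay; IC₅₀ comes from an MTT-read CPE-inhibition assay with 100 TCID₅₀ CVB3 […] in HeLa cells. Both use DMEM with 2% serum at 37 °C and are means of three independent experiments.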

Setting [3] is: Enterovirus B, Nancy, HeLa, read-out: IC50.

Values after ≈ are worked out from the molar mass of the structure shown.

As to `C[C@@H]1CO[C@@]2(C[C@@H]1OC(=O)c1ccc(O)cc1)O[C@@H]1C[C@@H](C(=O)O[C@@H]3O[C@H](CO)[C@@H](O)[C@H](O)[C@H]3O[C@@H]3O[C@H](CO)[C@@H](O)[C@H](O)[C@H]3O)C[C@@H](O)[C@]1(O)C2=O` [4'-HYDROXYPHYLLAEMBLICIN B], the IC50 result with Coxsackievirus B3 (hela) is listed as “Not Active”. As for `COC(=O)[C@H]1C[C@@H](O)[C@]2(O)C(=O)[C@]3(C[C@H](OC(=O)c4ccccc4)[C@H](C)CO3)O[C@@H]2C1` [PHYLLAEMBLIC ACID METHY ESTER], in series [1], the CC50 at 48 h stood at 214 µg/mL (≈ 492 µM). In addition, the 50% inhibitory concentration (IC50) in the series on Coxsackievirus B3 (setting [3]) is 21.8 µg/mL (≈ 50.2 µM). The selectivity ratio in series [2] turned out to be 9.8. For the compound `C[C@@H]1CO[C@@]2(C[C@@H]1OC(=O)c1ccccc1)O[C@@H]1C[C@@H](C(=O)O)C[C@@H](O)[C@]1(O)C2=O` [PHYLLAEMBLIC ACID], in the series with Coxsackievirus B3 (hela), the IC50 result was “Not Active”. Turning to `C[C@@H]1CO[C@@]2(C[C@@H]1OC(=O)c1ccccc1)O[C@@H]1C[C@@H](C(=O)O[C@@H]3O[C@H](CO)[C@@H](O)[C@H](O)[C@H]3O)C[C@@H](O)[C@]1(O)C2=O` [PHYLLAEMBLICIN A], the concentration for half-maximal inhibition (IC50) entry in the series with Coxsackievirus B3 (hela) is listed as “Not Active”. Compound `C[C@@H]1CO[C@@]2(C[C@@H]1OC(=O)c1ccccc1)O[C@@H]1C[C@@H](C(=O)O[C@@H]3O[C@H](CO)[C@@H](O)[C@H](O)[C@H]3O[C@@H]3O[C@H](CO)[C@@H](O)[C@H](O)[C@H]3O)C[C@@H](O)[C@]1(O)C2=O` [PHYLLAEMBLICIN B] yielded a cytotoxic concentration (CC50) at 48 h in series [1] of 50.2 µg/mL (≈ 67.4 µM). Also, the IC50 in the series on Coxsackievirus B3 (setting [3]) came out at 7.8 µg/mL (≈ 10.5 µM). Moreover, the selectivity ratio in series [2] came to 6.4. Take `C[C@@H]1CO[C@@]2(C[C@@H]1OC(=O)c1ccccc1)O[C@@H]1C[C@@H](C(=O)O[C@@H]3O[C@H](CO)[C@@H](O)[C@H](O)[C@H]3O[C@@H]3O[C@H](CO)[C@@H](O)[C@H](O)[C@H]3O[C@@H]3OC[C@@H](O)[C@@H](O)[C@@H]3O)C[C@@H](O)[C@]1(O)C2=O` [PHYLLAEMBLICIN C]: the CC50 at 48 h in series [1] is 67.7 µg/mL (≈ 77.2 µM). For the same compound, the IC50 in the series on Coxsackievirus B3 (setting [3]) came to 11 µg/mL (≈ 12.5 µM). Further, in series [2], the selectivity ratio is 6.2. For the compound `C[C@@H]1CO[C@@]2(C[C@@H]1OC(=O)c1ccccc1)O[C@@H]1C[C@@H](C(=O)O[C@@H]3O[C@H](CO)[C@@H](O)[C@H](O)[C@H]3O[C@@H]3O[C@H](CO)[C@@H](O)[C@H](O)[C@H]3O[C@@H]3OC[C@H](O)[C@@H](O)[C@@H]3O)C[C@@H](O)[C@]1(O)[C@H]2O` [PHYLLAEMBLICIN E], the concentration for half-maximal inhibition (IC50) result with Coxsackievirus B3 (hela) was “Not Active”. Still for that read-out and setting: under `C[C@@H]1CO[C@@]2(C[C@@H]1OC(=O)c1ccccc1)O[C@@H]1C[C@@H](C(=O)OC[C@H]3O[C@@H](O[C@H]4[C@H](OC(=O)[C@H]5C[C@@H](O)[C@]6(O)C(=O)[C@]7(C[C@H](OC(=O)c8ccccc8)[C@H](C)CO7)O[C@@H]6C5)O[C@H](CO)[C@@H](O)[C@@H]4O)[C@H](O)[C@@H](O)[C@@H]3O)C[C@@H](O)[C@]1(O)C2=O` [PHYLLAEMBLICIN F] stands “Not Active”.

As to `NC(=O)c1ncn([C@@H]2O[C@H](CO)[C@@H](O)[C@H]2O)n1` [RIBAVIRIN], in series [1], the CC50 at 48 h was 426 µg/mL (≈ 1740 µM). In addition, in the series on Coxsackievirus B3 (setting [3]), the concentration for half-maximal inhibition (IC50) was found to be 20.3 µg/mL (≈ 83.1 µM). In addition, the selectivity ratio in series [2] turned out to be 21.

As a reminder, the IC50 is the concentration needed to halve the response being measured. As a reminder, the CC50 is the concentration at which the toxic effect on the cells reaches its halfway point.

The values above are taken from ChEMBL document CHEMBL1152344, “Anti-coxsackie virus B3 norsesquiterpenoids from the roots of Phyllanthus emblica” (J Nat Prod, 2009).
